In ChEMBL document CHEMBL4049407, “Positional Scanning Identifies the Molecular Determinants of a High Affinity Multi-Leucine Inhibitor for Furin and PACE4” (J Med Chem, 2017):
Square brackets hold non-standard residues; d marks the D form. Peptide text beside a SMILES is read from it. * marks the point of attachment. NH(4-amidinobenzyl) = N=C(N)c1ccc(CN*)cc1

Legend:
[1] = target: T1, Proprotein convertase subtilisin/kexin type 6 (Homo sapiens, UniProt P29122); test: Inhibition of recombinant human PACE4 expressed in drosophila S2 cells using pyrGlu-Arg-Thr-Lys-Arg-7-amido-4-methylcoumarin as substrate after 60 mins by spectrofluorometry method; type: cell-based
T1 sequence (P29122 whole entry): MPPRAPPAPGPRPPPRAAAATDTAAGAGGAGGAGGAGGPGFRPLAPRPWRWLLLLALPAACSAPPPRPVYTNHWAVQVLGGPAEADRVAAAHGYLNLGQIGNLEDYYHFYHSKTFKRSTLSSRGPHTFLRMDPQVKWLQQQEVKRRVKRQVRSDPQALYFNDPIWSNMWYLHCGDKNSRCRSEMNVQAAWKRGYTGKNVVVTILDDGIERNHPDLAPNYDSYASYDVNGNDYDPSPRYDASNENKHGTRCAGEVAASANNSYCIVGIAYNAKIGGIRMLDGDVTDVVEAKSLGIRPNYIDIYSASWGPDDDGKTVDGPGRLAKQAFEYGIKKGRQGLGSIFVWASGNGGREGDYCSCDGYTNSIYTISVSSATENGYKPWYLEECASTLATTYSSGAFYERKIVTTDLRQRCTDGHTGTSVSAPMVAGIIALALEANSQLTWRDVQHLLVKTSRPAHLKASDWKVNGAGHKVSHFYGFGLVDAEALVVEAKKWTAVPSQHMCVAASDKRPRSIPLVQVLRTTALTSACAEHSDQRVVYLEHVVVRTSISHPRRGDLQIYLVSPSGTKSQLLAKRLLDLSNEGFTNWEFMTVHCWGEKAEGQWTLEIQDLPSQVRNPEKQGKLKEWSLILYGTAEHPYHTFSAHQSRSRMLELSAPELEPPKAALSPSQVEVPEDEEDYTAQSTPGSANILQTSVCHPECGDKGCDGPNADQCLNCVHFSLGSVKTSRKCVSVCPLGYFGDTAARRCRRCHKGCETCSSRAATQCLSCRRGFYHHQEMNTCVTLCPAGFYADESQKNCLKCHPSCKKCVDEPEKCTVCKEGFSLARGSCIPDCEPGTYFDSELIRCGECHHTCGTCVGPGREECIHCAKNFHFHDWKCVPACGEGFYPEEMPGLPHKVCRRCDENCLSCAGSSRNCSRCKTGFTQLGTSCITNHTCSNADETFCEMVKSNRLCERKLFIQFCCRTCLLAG
Procedure, shortened: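 Human recombinant purified PACE4 at 2 units/100 µL (20.18 nM), in 20 mM BisTris pH 6.5, 1 mM CaCl2, 1.8 mg/mL BSA. Substrate 100 µM, KM 4.035 µM. Inhibitor 1 nM to 10 µM; 60 min at 37°C. Fluorescence ex 370 / em 460 nm. Ki by Morrison tight-binding equation; three independent experiments, mean ± SD.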

Furin = Furin (Homo sapiens, UniProt P09958); test: Inhibition of recombinant human furin expressed in drosophila S2 cells using pyrGlu-Arg-Thr-Lys-Arg-7-amido-4-methylcoumarin as substrate after 60 mins by spectrofluorometry method; type: cell-based
Procedure, shortened: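 Human recombinant purified furin at 2 units/100 µL (0.54 nM), in 100 mM HEPES pH 7.5, 1 mM CaCl2, 1 mM β-mercaptoethanol, 1.8 mg/mL BSA. His-containing peptides run instead in 20 mM BisTris pH 6.5 with the same additives. Substrate 100 µM, KM 5.04 µM. Inhibitor 1 nM to 10 µM; 60 min at 37°C. Fluorescence ex 370 / em 460 nm. Ki by Morrison equation; triplicate experiments, mean ± SD.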

Homo sapiens = organism: Homo sapiens; test: Selectivity index, ratio of Ki for recombinant human furin expressed in drosophila S2 cells to Ki for recombinant human PACE4 expressed in drosophila S2 cells; type: cell-based
Procedure, shortened: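 Ratio Ki(furin)/Ki(PACE4). […] PACE4 buffer was BisTris pH 6.5; furin buffer was HEPES pH 7.5, or BisTris pH 6.5 for His peptides. Ki fitted by Morrison equation from three independent experiments.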

DU-145 = test: Antiproliferative activity against human DU145 cells assessed as reduction in metabolic activity after 72 hrs by MTT assay; type: functional, cell-based; details: DU-145, 72 h
Procedure, shortened: (§1)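 Cells kept at 37°C, 5% CO2 in RPMI 1640 (DU145 with 5% FBS, 1500 cells/well; LNCaP with 10% FBS, 2500 cells/well) on poly-L-lysine coated plates. Peptides added 24 h after plating in fresh serum medium at 0, 1, 10, 25, 50, 75, 100, 250 µM for 72 h. MTT 1 mg/mL final for 4 h; formazan dissolved in 2-propanol HCl. Signal normalised to water vehicle; IC50 from dose-response curves.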

LNCaP = test: Antiproliferative activity against human LNCAP cells assessed as reduction in metabolic activity after 72 hrs by MTT assay; type: functional, cell-based; procedure, shortened: as §1

Furin, sequence (P09958 whole entry): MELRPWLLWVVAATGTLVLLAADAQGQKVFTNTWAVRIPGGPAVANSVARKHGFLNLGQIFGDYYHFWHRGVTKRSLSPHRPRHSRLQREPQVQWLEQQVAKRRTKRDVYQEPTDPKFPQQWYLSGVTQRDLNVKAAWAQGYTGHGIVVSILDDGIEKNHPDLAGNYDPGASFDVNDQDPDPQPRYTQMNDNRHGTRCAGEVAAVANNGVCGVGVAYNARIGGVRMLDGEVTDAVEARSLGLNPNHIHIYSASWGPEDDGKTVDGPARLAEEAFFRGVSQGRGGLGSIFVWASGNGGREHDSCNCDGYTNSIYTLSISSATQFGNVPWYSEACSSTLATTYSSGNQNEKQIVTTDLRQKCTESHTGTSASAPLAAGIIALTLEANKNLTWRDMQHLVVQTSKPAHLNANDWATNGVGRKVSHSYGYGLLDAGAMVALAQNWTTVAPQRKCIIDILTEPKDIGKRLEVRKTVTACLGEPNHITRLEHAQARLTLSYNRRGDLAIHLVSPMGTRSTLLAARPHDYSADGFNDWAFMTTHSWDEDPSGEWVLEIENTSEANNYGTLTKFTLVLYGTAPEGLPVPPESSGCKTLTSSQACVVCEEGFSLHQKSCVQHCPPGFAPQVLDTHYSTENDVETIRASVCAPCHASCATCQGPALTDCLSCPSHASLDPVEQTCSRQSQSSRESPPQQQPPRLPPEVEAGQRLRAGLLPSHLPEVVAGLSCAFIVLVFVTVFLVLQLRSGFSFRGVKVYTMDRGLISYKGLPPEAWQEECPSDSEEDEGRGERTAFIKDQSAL

## CC(=O)N[C@H](C(=O)N[C@@H](CC(C)C)C(=O)N[C@@H](CC(C)C)C(=O)N[C@@H](CC(C)C)C(=O)N[C@@H](CCCNC(=N)N)C(=O)N[C@H](C(=O)N[C@@H](CCCCN)C(=O)NCc1ccc(C(=N)N)cc1)C(C)C)[C@@H](C)O (Ac-TLLLRVK-{NH(4-amidinobenzyl)})
[1]
  Ki: 4 nM
Furin
  Ki: 2.4 nM
Homo sapiens
  Ratio Ki: 0.6
DU-145
  IC50: 140000 nM
LNCaP
  IC50: 110000 nM

## CC(=O)N[C@@H](CC(C)C)C(=O)N[C@@H](Cc1c[nH]c2ccccc12)C(=O)N[C@@H](CC(C)C)C(=O)N[C@@H](CC(C)C)C(=O)N[C@@H](CCCNC(=N)N)C(=O)N[C@H](C(=O)N[C@@H](CCCCN)C(=O)NCc1ccc(C(=N)N)cc1)C(C)C (Ac-LWLLRVK-{NH(4-amidinobenzyl)})
[1]
  Ki: 8 nM
Furin
  Ki: 13 nM
Homo sapiens
  Ratio Ki: 1.6
DU-145
  IC50: 35000 nM
LNCaP
  IC50: 50000 nM

## CC(=O)N[C@@H](CC(=O)O)C(=O)N[C@@H](CC(C)C)C(=O)N[C@@H](CC(C)C)C(=O)N[C@@H](CC(C)C)C(=O)N[C@@H](CCCNC(=N)N)C(=O)N[C@H](C(=O)N[C@@H](CCCCN)C(=O)NCc1ccc(C(=N)N)cc1)C(C)C (Ac-DLLLRVK-{NH(4-amidinobenzyl)})
[1]
  Ki: 12 nM
Furin
  Ki: 8 nM
Homo sapiens
  Ratio Ki: 0.7
DU-145
  IC50: 90000 nM
LNCaP
  IC50: 40000 nM

## CC(=O)N[C@@H](Cc1ccc(O)cc1)C(=O)N[C@@H](CC(C)C)C(=O)N[C@@H](CC(C)C)C(=O)N[C@@H](CC(C)C)C(=O)N[C@@H](CCCNC(=N)N)C(=O)N[C@H](C(=O)N[C@@H](CCCCN)C(=O)NCc1ccc(C(=N)N)cc1)C(C)C (Ac-YLLLRVK-{NH(4-amidinobenzyl)})
[1]
  Ki: 6.2 nM
Furin
  Ki: 4 nM
Homo sapiens
  Ratio Ki: 0.6
DU-145
  IC50: 23000 nM
LNCaP
  IC50: 160000 nM

## CC(=O)N[C@@H](CC(C)C)C(=O)N[C@@H](CC(C)C)C(=O)N[C@@H](Cc1ccccc1)C(=O)N[C@@H](CC(C)C)C(=O)N[C@@H](CCCNC(=N)N)C(=O)N[C@H](C(=O)N[C@@H](CCCCN)C(=O)NCc1ccc(C(=N)N)cc1)C(C)C (Ac-LLFLRVK-{NH(4-amidinobenzyl)})
[1]
  Ki: 16 nM
Furin
  Ki: 5 nM
Homo sapiens
  Ratio Ki: 0.3
DU-145
  IC50: 38000 nM
LNCaP
  IC50: 40000 nM

## CC(=O)N[C@@H](CC(C)C)C(=O)N[C@@H](CC(C)C)C(=O)N[C@@H](CC(C)C)C(=O)N[C@@H](CCC(N)=O)C(=O)N[C@@H](CCCNC(=N)N)C(=O)N[C@H](C(=O)N[C@@H](CCCCN)C(=O)NCc1ccc(C(=N)N)cc1)C(C)C (Ac-LLLQRVK-{NH(4-amidinobenzyl)})
[1]
  Ki: 5 nM
Furin
  Ki: 4 nM
Homo sapiens
  Ratio Ki: 0.8
DU-145
  IC50: 12000 nM
LNCaP
  IC50: 26000 nM

## CC(=O)N[C@@H](CO)C(=O)N[C@@H](CC(C)C)C(=O)N[C@@H](CC(C)C)C(=O)N[C@@H](CC(C)C)C(=O)N[C@@H](CCCNC(=N)N)C(=O)N[C@H](C(=O)N[C@@H](CCCCN)C(=O)NCc1ccc(C(=N)N)cc1)C(C)C (Ac-SLLLRVK-{NH(4-amidinobenzyl)})
[1]
  Ki: 6 nM
Furin
  Ki: 4 nM
Homo sapiens
  Ratio Ki: 0.7
DU-145
  IC50: 100000 nM
LNCaP
  IC50: > 250000 nM

## CC(=O)N[C@@H](Cc1c[nH]c2ccccc12)C(=O)N[C@@H](CC(C)C)C(=O)N[C@@H](CC(C)C)C(=O)N[C@@H](CC(C)C)C(=O)N[C@@H](CCCNC(=N)N)C(=O)N[C@H](C(=O)N[C@@H](CCCCN)C(=O)NCc1ccc(C(=N)N)cc1)C(C)C (Ac-WLLLRVK-{NH(4-amidinobenzyl)})
[1]
  Ki: 9 nM
Furin
  Ki: 6 nM
Homo sapiens
  Ratio Ki: 0.7
DU-145
  IC50: 23000 nM
LNCaP
  IC50: 39000 nM

## CC(=O)N[C@@H](Cc1ccccc1)C(=O)N[C@@H](CC(C)C)C(=O)N[C@@H](CC(C)C)C(=O)N[C@@H](CC(C)C)C(=O)N[C@@H](CCCNC(=N)N)C(=O)N[C@H](C(=O)N[C@@H](CCCCN)C(=O)NCc1ccc(C(=N)N)cc1)C(C)C (Ac-FLLLRVK-{NH(4-amidinobenzyl)})
[1]
  Ki: 9 nM
Furin
  Ki: 9 nM
Homo sapiens
  Ratio Ki: 1
DU-145
  IC50: 30000 nM
LNCaP
  IC50: 41000 nM

## CC(=O)N[C@@H](CCC(N)=O)C(=O)N[C@@H](CC(C)C)C(=O)N[C@@H](CC(C)C)C(=O)N[C@@H](CC(C)C)C(=O)N[C@@H](CCCNC(=N)N)C(=O)N[C@H](C(=O)N[C@@H](CCCCN)C(=O)NCc1ccc(C(=N)N)cc1)C(C)C (Ac-QLLLRVK-{NH(4-amidinobenzyl)})
[1]
  Ki: 3 nM
Furin
  Ki: 3 nM
Homo sapiens
  Ratio Ki: 1
DU-145
  IC50: 150000 nM
LNCaP
  IC50: > 250000 nM

## CC[C@H](C)[C@H](NC(=O)[C@H](CC(C)C)NC(=O)[C@H](CC(C)C)NC(C)=O)C(=O)N[C@@H](CC(C)C)C(=O)N[C@@H](CCCNC(=N)N)C(=O)N[C@H](C(=O)N[C@@H](CCCCN)C(=O)NCc1ccc(C(=N)N)cc1)C(C)C (Ac-LLILRVK-{NH(4-amidinobenzyl)})
[1]
  Ki: 10 nM
Furin
  Ki: 30 nM
Homo sapiens
  Ratio Ki: 3
DU-145
  IC50: 32000 nM
LNCaP
  IC50: 80000 nM

## CC[C@H](C)[C@H](NC(=O)[C@H](CC(C)C)NC(=O)[C@H](CC(C)C)NC(=O)[C@H](CC(C)C)NC(C)=O)C(=O)N[C@@H](CCCNC(=N)N)C(=O)N[C@H](C(=O)N[C@@H](CCCCN)C(=O)NCc1ccc(C(=N)N)cc1)C(C)C (Ac-LLLIRVK-{NH(4-amidinobenzyl)})
[1]
  Ki: 8 nM
Furin
  Ki: 27 nM
Homo sapiens
  Ratio Ki: 3.4
DU-145
  IC50: 50000 nM
LNCaP
  IC50: 28000 nM

## CC(=O)N[C@H](CC(C)C)C(=O)N[C@@H](CC(C)C)C(=O)N[C@@H](CC(C)C)C(=O)N[C@@H](CC(C)C)C(=O)N[C@@H](CCCNC(=N)N)C(=O)N[C@H](C(=O)N[C@@H](CCCCN)C(=O)NCc1ccc(C(=N)N)cc1)C(C)C (Ac-[dL]LLLRVK-{NH(4-amidinobenzyl)})
[1]
  Ki: 4.9 nM
Furin
  Ki: 9.8 nM
Homo sapiens
  Ratio Ki: 2
DU-145
  IC50: 25000 nM
LNCaP
  IC50: 40000 nM

## CC(=O)N[C@@H](CC(C)C)C(=O)N[C@@H](Cc1ccccc1)C(=O)N[C@@H](CC(C)C)C(=O)N[C@@H](CC(C)C)C(=O)N[C@@H](CCCNC(=N)N)C(=O)N[C@H](C(=O)N[C@@H](CCCCN)C(=O)NCc1ccc(C(=N)N)cc1)C(C)C (Ac-LFLLRVK-{NH(4-amidinobenzyl)})
[1]
  Ki: 8 nM
Furin
  Ki: 7 nM
Homo sapiens
  Ratio Ki: 0.9
DU-145
  IC50: 36000 nM
LNCaP
  IC50: 31000 nM

## CC(=O)N[C@@H](CCC(=O)O)C(=O)N[C@@H](CC(C)C)C(=O)N[C@@H](CC(C)C)C(=O)N[C@@H](CC(C)C)C(=O)N[C@@H](CCCNC(=N)N)C(=O)N[C@H](C(=O)N[C@@H](CCCCN)C(=O)NCc1ccc(C(=N)N)cc1)C(C)C (Ac-ELLLRVK-{NH(4-amidinobenzyl)})
[1]
  Ki: 8 nM
Furin
  Ki: 7 nM
Homo sapiens
  Ratio Ki: 0.9
DU-145
  IC50: 150000 nM
LNCaP
  IC50: 120000 nM

## CC[C@H](C)[C@H](NC(=O)[C@H](CC(C)C)NC(C)=O)C(=O)N[C@@H](CC(C)C)C(=O)N[C@@H](CC(C)C)C(=O)N[C@@H](CCCNC(=N)N)C(=O)N[C@H](C(=O)N[C@@H](CCCCN)C(=O)NCc1ccc(C(=N)N)cc1)C(C)C (Ac-LILLRVK-{NH(4-amidinobenzyl)})
[1]
  Ki: 2.5 nM
Furin
  Ki: 2 nM
Homo sapiens
  Ratio Ki: 0.8
DU-145
  IC50: 31000 nM
LNCaP
  IC50: 40000 nM
